Data from article PMC3742633 (Molecular cancer therapeutics, 2013).

What was measured:
[1] = biological target: recombinant human PFKFB3 protein (Homo sapiens, UniProt Q16875); experiment: Recombinant PFKFB3 kinase assay; assay type: biochemical
purified PFK-1 = experiment: Activity of purified PFK-1; assay type: biochemical; details: up to 100 μM; data not shown
phosphoglucoseisomerase = phosphoglucoseisomerase (Homo sapiens, UniProt P06744); experiment: Activity of purified phosphoglucoseisomerase; assay type: biochemical; details: up to 100 μM; data not shown
PFKFB4 = PFKFB4 (Homo sapiens, UniProt Q16877); experiment: Activity of purified PFKFB4; assay type: biochemical; details: up to 100 μM; data not shown
Chain of PFKFB4 (Q16877 whole entry, species assumed): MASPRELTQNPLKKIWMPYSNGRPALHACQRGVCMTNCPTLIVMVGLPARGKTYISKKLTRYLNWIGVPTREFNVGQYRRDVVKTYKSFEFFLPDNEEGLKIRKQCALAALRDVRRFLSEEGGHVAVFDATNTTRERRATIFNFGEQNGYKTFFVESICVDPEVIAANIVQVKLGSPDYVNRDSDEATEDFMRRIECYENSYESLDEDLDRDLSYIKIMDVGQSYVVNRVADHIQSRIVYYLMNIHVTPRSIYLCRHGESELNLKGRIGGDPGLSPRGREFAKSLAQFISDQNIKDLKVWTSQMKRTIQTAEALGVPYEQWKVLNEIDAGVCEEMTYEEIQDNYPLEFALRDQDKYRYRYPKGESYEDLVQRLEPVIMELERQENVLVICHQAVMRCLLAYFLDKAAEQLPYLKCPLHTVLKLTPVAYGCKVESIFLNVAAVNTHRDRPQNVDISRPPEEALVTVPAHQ

[2] = test system: H522 human lung adenocarcinoma cells; experiment: Cell viability, trypan blue exclusion; assay type: cell-based; details: NCI-H522, 48 h, read-out: IC50 cytotoxic effects (viability)
[3] = Pharmacokinetic profile after IV administration; assay type: in vivo, female C57Bl/6 mice; details: plasma
Summary of the method: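 Test compound was given IV to female C57Bl/6 mice, with 8 time points and 3 animals per time point. Plasma was extracted with acetonitrile and analysed by LC-MS/MS on a polar reverse-phase column with a 0.5% formic acid acetonitrile/water mobile phase. Tmax, Cmax, volume of distribution, half-life, clearance, AUCs and MRT were calculated from the concentration–time data.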

LLC tumors [4] = experiment: Lewis lung carcinoma; assay type: in vivo, C57Bl/6 mice
Summary of the method: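 C57Bl/6 mice (20 g) given 1×10^6 LLC cells s.c. in PBS. At 150–200 mg tumor mass, groups of 8 randomized to DMSO or test compound 25 mg/kg i.p. (methods: every 3 days ×4). Blinded caliper tumor mass and body mass recorded daily; lungs examined for metastases after 14 days. Separate subgroup at day 4: tumors assayed for F26BP, plus H&E and anti-cleaved caspase 3 immunohistochemistry on formalin-fixed paraffin sections.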

LLC tumors [5] = experiment: 18F-FDG micro-PET imaging of LLC-bearing mice; assay type: in vivo, C57Bl/6 mice; details: 25 mg/kg i.p. once, 45 minutes, normalized to FDG uptake in the cerebellum
Summary of the method: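 Tumor-bearing mice were anesthetized with isoflurane and given 200 μCi FDG i.v. by tail vein. Baseline 15-min static micro-PET scans were taken 45 min after tracer (OSEM, 6 subsets/4 iterations). Tumor and cerebellum regions of interest were quantified in quadruplicate. 24 h later, test compound 25 mg/kg i.p. once, then re-scan 45 min later.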

CCRF-CEM = experiment: NCI 60 cell line screen, Sulforhodamine B Assay; assay type: cell-based; details: Homo sapiens, 48 h
Summary of the method: (§1)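 Run through the NCI-60 screening service: human cancer cell lines exposed to test compound for 48 h. Growth read as cellular protein content by sulforhodamine B staining, and GI50 derived from this.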

HL-60(TB) = experiment: NCI 60 cell line screen, Sulforhodamine B Assay; assay type: cell-based; details: Homo sapiens, HL-60, 48 h
Summary of the method: as §1

RPMI-8226 = experiment: NCI 60 cell line screen, Sulforhodamine B Assay; assay type: cell-based; details: Homo sapiens, RPMI-8226, 48 h
Summary of the method: as §1

HOP-92 = experiment: NCI 60 cell line screen, Sulforhodamine B Assay; assay type: cell-based; details: Homo sapiens, HOP-92, 48 h
Summary of the method: as §1

NCI-H522 = experiment: NCI 60 cell line screen, Sulforhodamine B Assay; assay type: cell-based; details: Homo sapiens, NCI-H522, 48 h
Summary of the method: as §1

COLO 205 = experiment: NCI 60 cell line screen, Sulforhodamine B Assay; assay type: cell-based; details: Homo sapiens, COLO 205, 48 h
Summary of the method: as §1

HCC-2998 = experiment: NCI 60 cell line screen, Sulforhodamine B Assay; assay type: cell-based; details: Homo sapiens, HCC 2998, 48 h
Summary of the method: as §1

HCT-116 = experiment: NCI 60 cell line screen, Sulforhodamine B Assay; assay type: cell-based; details: Homo sapiens, HCT-116, 48 h
Summary of the method: as §1

HCT-15 = experiment: NCI 60 cell line screen, Sulforhodamine B Assay; assay type: cell-based; details: Homo sapiens, HCT-15, 48 h
Summary of the method: as §1

KM12 = experiment: NCI 60 cell line screen, Sulforhodamine B Assay; assay type: cell-based; details: Homo sapiens, KM12, 48 h
Summary of the method: as §1

SF-295 = experiment: NCI 60 cell line screen, Sulforhodamine B Assay; assay type: cell-based; details: Homo sapiens, SF-295, 48 h
Summary of the method: as §1

SNB-19 = experiment: NCI 60 cell line screen, Sulforhodamine B Assay; assay type: cell-based; details: Homo sapiens, SNB-19, 48 h
Summary of the method: (§2)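 Run through the National Cancer Institute 60 cell line screening service on its panel of 59 human cancer lines in vitro. Cytostatic/toxic effect was read as cellular protein content (sulforhodamine B) over 48 h.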

SNB-15 = experiment: NCI 60 cell line screen, Sulforhodamine B Assay; assay type: cell-based; details: Homo sapiens, 48 h
Summary of the method: as §2

U251 = experiment: NCI 60 cell line screen, Sulforhodamine B Assay; assay type: cell-based; details: Homo sapiens, U-251, 48 h
Summary of the method: as §2

MDA-MB-435 = experiment: NCI 60 cell line screen, Sulforhodamine B Assay; assay type: cell-based; details: Homo sapiens, MDA-MB-435, 48 h
Summary of the method: as §1

SK-MEL-5 = experiment: NCI 60 cell line screen, Sulforhodamine B Assay; assay type: cell-based; details: Homo sapiens, SK-MEL-5, 48 h
Summary of the method: as §2

OVCAR-3 = experiment: NCI 60 cell line screen, Sulforhodamine B Assay; assay type: cell-based; details: Homo sapiens, OVCAR-3, 48 h
Summary of the method: as §1

A498 = experiment: NCI 60 cell line screen, Sulforhodamine B Assay; assay type: cell-based; details: Homo sapiens, A498, 48 h
Summary of the method: as §1

CAKI-1 = experiment: NCI 60 cell line screen, Sulforhodamine B Assay; assay type: cell-based; details: Homo sapiens, CAKI-1, 48 h
Summary of the method: as §1

RXF 393 = experiment: NCI 60 cell line screen, Sulforhodamine B Assay; assay type: cell-based; details: Homo sapiens, RXF 393, 48 h
Summary of the method: as §1

DU-145 = experiment: NCI 60 cell line screen, Sulforhodamine B Assay; assay type: cell-based; details: Homo sapiens, DU-145, 48 h
Summary of the method: as §1

MCF7 = experiment: NCI 60 cell line screen, Sulforhodamine B Assay; assay type: cell-based; details: Homo sapiens, MCF7, 48 h
Summary of the method: as §1

BT-549 = experiment: NCI 60 cell line screen, Sulforhodamine B Assay; assay type: cell-based; details: Homo sapiens, BT-549, 48 h
Summary of the method: as §1

MDA-MB-468 = experiment: NCI 60 cell line screen, Sulforhodamine B Assay; assay type: cell-based; details: Homo sapiens, MDA-MB-468, 48 h
Summary of the method: as §1

[6] = female, C57Bl/6, mouse, iv, 5 mg/kg
[7] = four days after initiation, n=4

Chain of recombinant human PFKFB3 protein (Q16875 whole entry): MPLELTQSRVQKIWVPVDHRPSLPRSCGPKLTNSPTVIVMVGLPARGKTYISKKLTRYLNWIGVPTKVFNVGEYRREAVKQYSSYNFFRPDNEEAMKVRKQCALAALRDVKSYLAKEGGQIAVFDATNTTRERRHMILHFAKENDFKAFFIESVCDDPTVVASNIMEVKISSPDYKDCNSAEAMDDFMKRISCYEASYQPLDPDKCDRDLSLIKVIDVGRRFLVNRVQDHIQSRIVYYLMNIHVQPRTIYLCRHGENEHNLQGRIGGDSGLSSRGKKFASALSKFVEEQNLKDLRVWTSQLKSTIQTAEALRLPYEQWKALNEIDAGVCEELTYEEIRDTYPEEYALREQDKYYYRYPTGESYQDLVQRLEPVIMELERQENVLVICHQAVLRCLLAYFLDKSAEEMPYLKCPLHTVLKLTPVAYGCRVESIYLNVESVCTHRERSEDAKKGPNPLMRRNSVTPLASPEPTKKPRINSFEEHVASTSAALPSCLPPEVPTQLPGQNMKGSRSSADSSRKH

O=C(C=Cc1ccc2ccccc2n1)c1ccncc1 [PFK15, 1-(4-pyridinyl)-3-(2-quinolinyl)-2-propen-1-one]
IC50 [1]: 0.207 µM | fold more activity against PFKFB3 than 3PO ([1]; relative to 3PO): approximately 100 fold | inhibition of activity of purified PFK-1 (purified PFK-1): not inhibit | inhibition of activity of purified phosphoglucoseisomerase (phosphoglucoseisomerase): not inhibit | inhibition of activity of purified PFKFB4 (PFKFB4): not inhibit | IC50 [2]: 0.72 µM | AUC0-inf ([3]; IV, C57Bl/6 mice): 1804 ng/h/mL | Cmax [3, 6]: 3050 ng/mL | clearance [3, 6]: 46.2 mL/min/kg | half-life [3, 6]: 5.1 h | effect on body mass of LLC-bearing mice (LLC tumors [4]; PFK15 i.p., C57Bl/6 mice): without a major effect | growth of established LLC tumors (LLC tumors [4]; PFK15 i.p., C57Bl/6 mice, 14 days): statistically significant reduction | lung metastases in LLC-bearing mice (LLC tumors [4]; after 14 days): no lung metastases | cells positive for cleaved caspase 3 by immunohistochemistry (LLC tumors [4]; [7]): marked increase | tumor-associated F26BP (LLC tumors [4]; [7]): reduced | reduction in 18F-FDG uptake (LLC tumors [5]): ~ 50% | GI50 (CCRF-CEM): 3.8 µM | GI50 (HL-60(TB)): 2.04 µM | GI50 (RPMI-8226): 2.19 µM | GI50 (HOP-92): 3.02 µM | GI50 (NCI-H522): 1.74 µM | GI50 (COLO 205): 2.45 µM | GI50 (HCC-2998): 1.91 µM | GI50 (HCT-116): 1.32 µM | GI50 (HCT-15): 1.1 µM | GI50 (KM12): 1.95 µM | GI50 (SF-295): 13.5 µM | GI50 (SNB-19): 4.57 µM | GI50 (SNB-15): 11.2 µM | GI50 (U251): 2.04 µM | GI50 (MDA-MB-435): 3.24 µM | GI50 (SK-MEL-5): 3.47 µM | GI50 (OVCAR-3): 3.16 µM | GI50 (A498): 11.8 µM | GI50 (CAKI-1): 11.5 µM | GI50 (RXF 393): 1.7 µM | GI50 (DU-145): 2.24 µM | GI50 (MCF7): 1.86 µM | GI50 (BT-549): 2.75 µM | GI50 (MDA-MB-468): 1.66 µM
